Measurements gathered from unrelated publications.
Lines come from different studies, so protocols differ.

Compound | target or system | test | test system | setting | quantity | value
COC(=O)[C@@H]1[C@@H](c2ccccc2)[C@]2(c3ccc(OC)cc3)Oc3cc(OC)cc(OC)c3[C@@]23N=C(C)N[C@@]13O | HepG2 | cell growth or viability, MTT | – | 48 h | CC50 | 0.0105 µM
O=C1[O][Pt]2([NH][C@@H]3CCCC[C@H]3[NH]2)[O]C1=O (relative stereo) | – | – | cynomolgus monkey, plasma | intravenous, 2 mg/kg | AUC(0-t) | 9170 ng·h/mL
CCCCCCCCCCOc1cc2c(O)c(C(=O)OCC)cnc2cc1OCC | HepG2 | cell growth or viability | – | 72 h | IC50 | > 100 µM
CN1CCCCC1Cn1cc(C(=O)c2cc([N+](=O)[O-])ccc2I)c2ccccc21 (racemic) | – | – | mouse, plasma | intravenous, 25 mg/kg | MRT | 54.7 min
Cc1cc(C)nc(Nc2ncc(C(=O)NCCc3c(C)[nH]c4ccccc34)cn2)c1 | – | metabolic stability | male human, hepatocytes | 1 µM | half-life | 41 min
N=c1c2c(-c3ccccc3)c(-c3ccccc3)n(Cc3ccccc3)c2ncn1[C@H]1CC[C@H](O)CC1 | – | – | male cynomolgus monkey, plasma | oral, 1 mg/kg, single dose | AUC(0-inf) | 27800 ng·h/mL
CCC1(c2ccccc2)C(=O)NC(=O)NC1=O | HepG2 | cell growth or viability, ATP luminescence | – | – | CC50 | > 1000 µM
O=C(c1ccc(-n2sc3ncccc3c2=O)cc1)N1CCOCC1 | – | metabolic stability | human, liver microsomes | – | half-life | > 120 min
